How the values were obtained:
HepG2 = assay: Antitumor activity against human HepG2 cells xenografted in Swiss albino mouse assessed as increase in life span at 10 ug/kg, ip for 10 consecutive days relative to control; type: functional
Summary of the method: (§1)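 Male Swiss albino mice (20 ± 2 g), acclimatised one week at 25–27 °C, 12 h light/dark. Ascites tumour established by i.p. inoculation of 1 × 10⁶ viable cells. Dosing began 24 h after inoculation, i.p. daily for 10 consecutive days. DMSO vehicle control group; cisplatine 2 mg/kg i.p. for 10 days as reference. Survival time recorded and % increase in life span derived; mean ± SE, n = 10 mice.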

Mus musculus [1] = assay: Acute toxicity in ip dosed Swiss albino mouse inoculated with human HeLa cells assessed as mortality measured up to two weeks; type: organism-based; conditions: in vivo
Summary of the method: (§2)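 Adult Swiss albino mice fasted 12 h, randomised into groups of 10. Single i.p. administration at graded doses, 1 ml/kg body weight; controls received vehicle alone. Food and water given immediately after dosing. Mortality followed for up to two weeks. LD50 taken as the dose giving 50% mortality.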

Mus musculus [2] = assay: Acute toxicity in ip dosed Swiss albino mouse xenografted with human HepG2 cells assessed as mortality measured up to two weeks; type: organism-based; conditions: in vivo; summary of the method: as §2
HeLa = assay: Antitumor activity against human HeLa cells xenografted in Swiss albino mouse assessed as increase in life span at 10 ug/kg, ip for 10 consecutive days relative to control; type: functional; summary of the method: as §1

Structure (SMILES): CC(=O)O[C@H]1O[C@@H](SC2=C(C#N)C(c3ccc([N+](=O)[O-])cc3)C(C#N)=C(N)N2)[C@H](OC(C)=O)[C@@H](OC(C)=O)[C@@H]1OC(=O)O (stereo not given in full)
- Activity (HepG2): 34%
- LD50 (Mus musculus [1]): 0.07 mg/kg
- LD50 (Mus musculus [2]): 0.085 mg/kg
- Activity (HeLa): 27%

Structure (SMILES): COc1ccc(C2C(C#N)=C(N)NC(S[C@@H]3O[C@H](OC(C)=O)[C@@H](OC(=O)O)[C@H](OC(C)=O)[C@H]3OC(C)=O)=C2C#N)cc1 (stereo not given in full)
- Activity (HepG2): 39%
- LD50 (Mus musculus [1]): 0.16 mg/kg
- LD50 (Mus musculus [2]): 0.15 mg/kg
- Activity (HeLa): 25%

Structure (SMILES): CC(=O)O[C@H]1O[C@@H](SC2=C(C#N)C(c3ccc4ccccc4c3)C(C#N)=C(N)N2)[C@H](OC(C)=O)[C@@H](OC(C)=O)[C@H]1OC(=O)O (stereo not given in full)
- Activity (HepG2): 38%
- LD50 (Mus musculus [1]): 0.07 mg/kg
- LD50 (Mus musculus [2]): 0.065 mg/kg
- Activity (HeLa): 31%

Structure (SMILES): COc1ccc(C2C(C#N)=C(N)NC(S[C@@H]3O[C@H](OC(C)=O)[C@H](OC(=O)O)[C@H](OC(C)=O)[C@H]3OC(C)=O)=C2C#N)cc1 (stereo not given in full)
- Activity (HepG2): 30%
- LD50 (Mus musculus [1]): 0.065 mg/kg
- LD50 (Mus musculus [2]): 0.06 mg/kg
- Activity (HeLa): 30%

Structure (SMILES): CC(=O)O[C@H]1O[C@@H](Sc2nc(N)c(C#N)c(-c3ccc4ccccc4c3)c2C#N)[C@H](OC(C)=O)[C@@H](OC(C)=O)[C@@H]1OC(C)=O
- Activity (HepG2): 49%
- LD50 (Mus musculus [1]): 0.06 mg/kg
- LD50 (Mus musculus [2]): 0.06 mg/kg
- Activity (HeLa): 40%

Structure (SMILES): CC(=O)O[C@H]1O[C@@H](Sc2nc(N)c(C#N)c(-c3ccc4ccccc4c3)c2C#N)[C@H](OC(C)=O)[C@@H](OC(C)=O)[C@H]1OC(C)=O
- Activity (HepG2): 50%
- LD50 (Mus musculus [1]): 0.135 mg/kg
- LD50 (Mus musculus [2]): 0.125 mg/kg
- Activity (HeLa): 39%

Structure (SMILES): COc1ccc(-c2c(C#N)c(N)nc(S[C@@H]3O[C@H](OC(C)=O)[C@H](OC(C)=O)[C@H](OC(C)=O)[C@H]3OC(C)=O)c2C#N)cc1
- Activity (HepG2): 48%
- LD50 (Mus musculus [1]): 0.07 mg/kg
- LD50 (Mus musculus [2]): 0.065 mg/kg
- Activity (HeLa): 47%

Structure (SMILES): COc1ccc(C2C(C#N)=C(N)NC(S[C@@H]3O[C@H](O)[C@H](O)[C@H](O)[C@H]3O)=C2C#N)cc1 (stereo not given in full)
- Activity (HepG2): 63%
- LD50 (Mus musculus [1]): 0.08 mg/kg
- LD50 (Mus musculus [2]): 0.06 mg/kg
- Activity (HeLa): 44%

Structure (SMILES): N#CC1=C(N)NC(S[C@@H]2O[C@H](O)[C@@H](O)[C@H](O)[C@H]2O)=C(C#N)C1c1ccc2ccccc2c1 (stereo not given in full)
- Activity (HepG2): 50%
- LD50 (Mus musculus [1]): 0.115 mg/kg
- LD50 (Mus musculus [2]): 0.11 mg/kg
- Activity (HeLa): 39%

Structure (SMILES): COc1ccc(C2C(C#N)=C(N)NC(S[C@@H]3O[C@H](O)[C@@H](O)[C@H](O)[C@H]3O)=C2C#N)cc1 (stereo not given in full)
- Activity (HepG2): 69%
- LD50 (Mus musculus [1]): 0.095 mg/kg
- LD50 (Mus musculus [2]): 0.11 mg/kg
- Activity (HeLa): 55%

Structure (SMILES): N#CC1=C(N)NC(S[C@@H]2O[C@H](O)[C@H](O)[C@H](O)[C@H]2O)=C(C#N)C1c1ccc2ccccc2c1 (stereo not given in full)
- Activity (HepG2): 60%
- LD50 (Mus musculus [1]): 0.12 mg/kg
- LD50 (Mus musculus [2]): 0.13 mg/kg
- Activity (HeLa): 45%

Structure (SMILES): N#Cc1c(N)nc(S[C@@H]2O[C@H](O)[C@@H](O)[C@H](O)[C@H]2O)c(C#N)c1-c1ccc2ccccc2c1
- Activity (HepG2): 58%
- LD50 (Mus musculus [1]): 0.11 mg/kg
- LD50 (Mus musculus [2]): 0.13 mg/kg
- Activity (HeLa): 51%

Structure (SMILES): CC(=O)O[C@H]1O[C@@H](SC2=C(C#N)C(c3ccccc3)C(C#N)=C(N)N2)[C@H](OC(C)=O)[C@@H](OC(C)=O)[C@@H]1OC(=O)O (stereo not given in full)
- Activity (HepG2): 29%
- LD50 (Mus musculus [1]): 0.075 mg/kg
- LD50 (Mus musculus [2]): 0.08 mg/kg
- Activity (HeLa): 30%

Structure (SMILES): CC(=O)O[C@H]1O[C@@H](SC2=C(C#N)C(c3ccc(Br)cc3)C(C#N)=C(N)N2)[C@H](OC(C)=O)[C@@H](OC(C)=O)[C@@H]1OC(=O)O (stereo not given in full)
- Activity (HepG2): 31%
- LD50 (Mus musculus [1]): 0.09 mg/kg
- LD50 (Mus musculus [2]): 0.09 mg/kg
- Activity (HeLa): 29%

Structure (SMILES): CC(=O)O[C@H]1O[C@@H](SC2=C(C#N)C(c3ccccc3)C(C#N)=C(N)N2)[C@H](OC(C)=O)[C@@H](OC(C)=O)[C@H]1OC(=O)O (stereo not given in full)
- Activity (HepG2): 34%
- LD50 (Mus musculus [1]): 0.06 mg/kg
- LD50 (Mus musculus [2]): 0.07 mg/kg
- Activity (HeLa): 30%

Structure (SMILES): CC(=O)O[C@H]1O[C@@H](Sc2nc(N)c(C#N)c(-c3ccc(Br)cc3)c2C#N)[C@H](OC(C)=O)[C@@H](OC(C)=O)[C@@H]1OC(C)=O
- Activity (HepG2): 48%
- LD50 (Mus musculus [1]): 0.075 mg/kg
- LD50 (Mus musculus [2]): 0.065 mg/kg
- Activity (HeLa): 46%

Structure (SMILES): CC(=O)O[C@H]1O[C@@H](Sc2nc(N)c(C#N)c(-c3ccccc3)c2C#N)[C@H](OC(C)=O)[C@@H](OC(C)=O)[C@H]1OC(C)=O
- Activity (HepG2): 43%
- LD50 (Mus musculus [1]): 0.06 mg/kg
- LD50 (Mus musculus [2]): 0.065 mg/kg
- Activity (HeLa): 38%

Structure (SMILES): N#Cc1c(N)nc(S[C@@H]2O[C@H](O)[C@H](O)[C@H](O)[C@H]2O)c(C#N)c1-c1ccc2ccccc2c1
- Activity (HepG2): 57%
- LD50 (Mus musculus [1]): 0.125 mg/kg
- LD50 (Mus musculus [2]): 0.145 mg/kg
- Activity (HeLa): 53%

Structure (SMILES): COc1ccc(-c2c(C#N)c(N)nc(S[C@@H]3O[C@H](O)[C@H](O)[C@H](O)[C@H]3O)c2C#N)cc1
- Activity (HepG2): 56%
- LD50 (Mus musculus [1]): 0.13 mg/kg
- LD50 (Mus musculus [2]): 0.115 mg/kg
- Activity (HeLa): 47%

Structure (SMILES): N#Cc1c(N)nc(S[C@@H]2O[C@H](O)[C@@H](O)[C@H](O)[C@H]2O)c(C#N)c1-c1ccc(Br)cc1
- Activity (HepG2): 60%
- LD50 (Mus musculus [1]): 0.12 mg/kg
- LD50 (Mus musculus [2]): 0.105 mg/kg
- Activity (HeLa): 50%
